Values belong to the compound of their own block, whether it stands above or below them. The source made the active and inactive calls. The rule behind the calls is not given here.
What was measured:
[1] = biological target: T1, Galectin-8 (Homo sapiens) (UniProt O00214); test: Antagonist activity at galectin-8 in human SUM159PT cells assessed as reduction in galectin-8-induced IL-1beta mRNA expression at 500 uM incubated for 24 hrs by real-time PCR analysis; assay type: cell-based
T1 sequence (whole entry): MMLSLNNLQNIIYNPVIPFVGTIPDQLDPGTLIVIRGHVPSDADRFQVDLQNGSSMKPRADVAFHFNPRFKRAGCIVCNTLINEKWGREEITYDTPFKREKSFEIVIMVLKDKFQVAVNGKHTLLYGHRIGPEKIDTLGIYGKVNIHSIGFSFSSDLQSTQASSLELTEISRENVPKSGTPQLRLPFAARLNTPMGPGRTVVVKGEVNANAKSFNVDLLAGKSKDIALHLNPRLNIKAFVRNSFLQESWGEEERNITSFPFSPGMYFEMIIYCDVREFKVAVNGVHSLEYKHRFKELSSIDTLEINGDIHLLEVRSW
How it was run: (§1)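 SUM159 triple-negative breast cancer cells grown in RPMI with 10% FBS and penicillin/streptomycin at 37 °C, 5% CO2. Cells seeded at 50000 cells/cm², then incubated 24 h with compound at 500 µM, with or without 50 nM galectin-8. Means ± SEM from experiments done in duplicates.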

[2] = biological target: T1, Galectin-8 (Homo sapiens); test: Antagonist activity at galectin-8 in human SUM159PT cells assessed as reduction in galectin-8-induced IL-8 mRNA expression at 1 uM incubated for 24 hrs by real-time PCR analysis; assay type: cell-based; conditions: filed as antagonist
How it was run: (§2)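 SUM159 triple-negative breast cancer cells in RPMI/10% FBS at 37 °C, 5% CO2, seeded at 50000 cells/cm². Galectin-8 (50 nM) stimulated, with or without compound. Dose-response run at 1, 10, 100 and 500 µM.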

Galectin-8 = biological target: T2, Galectin-8 (Homo sapiens, UniProt O00214); test: Binding affinity to N-terminal domain of human galectin-8 (8-154 residues) by ITC assay
T2 sequence (O00214 whole entry): T1 sequence (whole entry)
How it was run: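 Untagged galectin-8N (residues 8-154) was expressed in bacteria (IPTG induction 4 h, room temperature) and purified on lactosyl-Sepharose at 4 °C. Protein and ligand were in 20 mM Tris pH 7.5, 100 mM NaCl, 4 mM BME, 5% DMSO and degassed. Ligand (0.5 or 1 mM) was titrated into 100 µM protein over 20-25 × 2.5 µl injections, 150 s apart, at 298 K. Blank-corrected data were fitted to an independent-site model for Kd.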

[3] = biological target: T1, Galectin-8 (Homo sapiens); test: Potency index, ratio of Kd for lactose to Kd for test compound for binding affinity to N-terminal domain of human galectin-8 (8-154 residues) by ITC assay; conditions: filed as antagonist
[4] = biological target: T1, Galectin-8 (Homo sapiens); test: Antagonist activity at galectin-8 in human SUM159PT cells assessed as reduction in galectin-8-induced IL-6 mRNA expression at 1 uM incubated for 24 hrs by real-time PCR analysis; assay type: cell-based; conditions: filed as antagonist; how it was run: as §2
[5] = biological target: T1, Galectin-8 (Homo sapiens); test: Antagonist activity at galectin-8 in human SUM159PT cells assessed as reduction in galectin-8-induced IL-8 mRNA expression at 500 uM incubated for 24 hrs by real-time PCR analysis; assay type: cell-based; how it was run: as §1
[6] = biological target: T1, Galectin-8 (Homo sapiens); test: Antagonist activity at galectin-8 in human SUM159PT cells assessed as reduction in galectin-8-induced IL-6 mRNA expression at 500 uM incubated for 24 hrs by real-time PCR analysis; assay type: cell-based; how it was run: as §1

Compound: CC(=O)N[C@H]1[C@H]([C@H](O)[C@H](O)CO)O[C@@](O[C@H]2[C@@H](O)[C@@H](CO)O[C@@H](O[C@H]3[C@H](O)[C@@H](O)[C@H](O)O[C@@H]3CO)[C@@H]2O)(C(=O)O)C[C@@H]1O
Kd (Galectin-8): 2.3 µM

Compound: COc1cc(OC)cc(OC(=O)CC(=O)O[C@H]2[C@@H](O)[C@@H](CO)O[C@@H](OC)[C@@H]2O)c1
Kd (Galectin-8): 11 µM

Compound: CO[C@@H]1O[C@H](CO)[C@H](O)[C@H](OC(=O)CC(=O)O)[C@H]1O
Antagonist activity [1]: inactive
Kd (Galectin-8): 33.6 µM
inhibition [5]: inactive
inhibition [6]: inactive

Compound: COC(=O)CC(=O)O[C@H]1[C@@H](O)[C@@H](CO)O[C@@H](OC)[C@@H]1O
Antagonist activity [1]: inactive
Kd (Galectin-8): 24.9 µM
inhibition [5]: inactive
inhibition [6]: inactive

Continued, values first:

Antagonist activity ([1]; filed as antagonist): Active
inhibition [2]: Active
Kd (Galectin-8): 5.72 µM
Ratio [3]: 7
inhibition [4]: Active
inhibition ([5]; filed as antagonist): Active
inhibition ([6]; filed as antagonist): Active
Compound: CO[C@@H]1O[C@H](CO)[C@H](O)[C@H](OC(=O)CC(=O)Oc2ccc(F)cc2)[C@H]1O

Kd (Galectin-8): 11.9 µM
Compound: CO[C@@H]1O[C@H](CO)[C@H](O)[C@H](OC(=O)CC(=O)Oc2ccc(Cl)cc2Cl)[C@H]1O

Kd (Galectin-8): 12.8 µM
Compound: CO[C@@H]1O[C@H](CO)[C@H](O)[C@H](OC(=O)CC(=O)Oc2ccccc2)[C@H]1O

Antagonist activity ([1]; filed as antagonist): Active
inhibition [2]: Active
Kd (Galectin-8): 9.17 µM
inhibition [4]: Active
inhibition ([5]; filed as antagonist): Active
inhibition ([6]; filed as antagonist): Active
Compound: CO[C@@H]1O[C@H](CO)[C@H](O)[C@H](OC(=O)CC(=O)OCc2ccccc2)[C@H]1O

Kd (Galectin-8): 9.47 µM
Compound: COc1ccc(OC(=O)CC(=O)O[C@H]2[C@@H](O)[C@@H](CO)O[C@@H](OC)[C@@H]2O)cc1

From ChEMBL document CHEMBL4665760, “Rational Design and Synthesis of Methyl-β-d-galactomalonyl Phenyl Esters as Potent Galectin-8N Antagonists” (J Med Chem, 2020)
